{"source": "ChEMBL document CHEMBL1671655", "about": "“Anidulafungin is fungicidal and exerts a variety of postantifungal effects against Candida albicans, C. glabrata, C. parapsilosis, and C. krusei isolates” (2009)", "key": {"Nakaseomyces glabratus [1]": {"system": "Nakaseomyces glabratus", "assay": "Antifungal activity against Candida glabrata isolate 2 by CLSI M27-A3 broth microdilution method", "assay_type": "functional", "in_short": "(§1)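 CLSI M27-A3 broth microdilution in RPMI 1640 buffered to pH 7.0 with MOPS. Starting inoculum 0.5 x 10^3 to 2.5 x 10^3 cells/ml, incubated at 35°C. MIC read as the lowest concentration giving >50% growth reduction versus control. Each isolate tested on at least three occasions.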"}, "Candida parapsilosis [2]": {"system": "Candida parapsilosis", "assay": "Antifungal activity against Candida parapsilosis isolate A assessed as cell wall damage at MIC by Transmission electron microscopy", "assay_type": "functional, organism-based", "in_short": "(§2)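 Cells recovered 8 h after a 1-h drug exposure were grown on SDA for 24 h at 35°C. Colonies fixed at 4°C in 0.1 M cacodylate (pH 7.2) with 2% glutaraldehyde and 2% paraformaldehyde, ethanol-dehydrated and embedded in Lowicryl K4M. Thin sections examined by transmission EM.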"}, "Nakaseomyces glabratus [3]": {"system": "Nakaseomyces glabratus", "assay": "Fungicidal activity against Candida glabrata isolate 1 assessed as log reduction in bacterial count at 16 times MIC after 48 hrs by time-kill analysis", "assay_type": "functional", "details": "isolate 1, 48 h", "in_short": "(§3)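 Isolates subcultured twice on SDA, suspended to 0.5 McFarland, giving ~1 x 10^5 to 5 x 10^5 CFU/ml in MOPS-buffered RPMI 1640 (pH 7.0) with or without drug at multiples of MIC (MIC by CLSI M27-A3). Tubes shaken at 35°C with continuous drug. Sampled at 0–48 h, diluted 10-fold and plated on SDA; CFU counted after 48 h at 35°C. Run twice per isolate; means.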"}, "Candida albicans [4]": {"system": "Candida albicans", "assay": "Antifungal activity against Candida albicans isolate 1 coincubated with mouse J774 macrophages assessed as macrophage induced bacterial cell killing at 4 times MIC (reference value: 14 +/- 8 %)", "assay_type": "functional"}, "Candida parapsilosis [5]": {"system": "Candida parapsilosis", "assay": "Antifungal activity against Candida parapsilosis isolate 1 coincubated with mouse J774 macrophages assessed as macrophage induced bacterial cell killing at 4 times MIC (reference value: 22 +/- 12 %)", "assay_type": "functional"}, "Candida parapsilosis [6]": {"system": "Candida parapsilosis", "assay": "Fungicidal activity against Candida parapsilosis isolate 1 assessed as log reduction in bacterial count at MIC after drug exposure for 1 hr followed by washout measured after 48 hrs in the absence of drug by PAFE study", "assay_type": "functional", "details": "Lodderomyces parapsilosis", "in_short": "(§4)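 Inoculum about 1 x 10^5 to 5 x 10^5 CFU/ml in RPMI 1640 (MOPS, pH 7.0) with drug, shaken at 35°C for 1 h. Cells were then washed and centrifuged at 1,400 x g for 10 min (3 cycles) and resuspended in warm drug-free RPMI. Samples plated on SDA at 0, 2, 4, 8, 12, 24 and 48 h; CFU counted after 48 h at 35°C. Run twice per isolate; means.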"}, "Nakaseomyces glabratus [7]": {"system": "Nakaseomyces glabratus", "assay": "Fungicidal activity against Candida glabrata isolate 1 assessed as log reduction in bacterial count at 4 times MIC after drug exposure for 1 hr followed by washout measured after 48 hrs in the absence of drug by PAFE study", "assay_type": "functional", "in_short": "(§5)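 Starting inoculum ~1 x 10^5 to 5 x 10^5 CFU/ml in MOPS-buffered RPMI 1640 (pH 7.0) with drug at multiples of the CLSI M27-A3 MIC. After 1 h at 35°C, cells washed and centrifuged three times at 1,400 x g for 10 min, then resuspended in warm drug-free RPMI. Shaken at 35°C and plated on SDA at 0–48 h; CFU counted after 48 h. Run twice per isolate; means.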"}, "Pichia kudriavzevii [8]": {"system": "Pichia kudriavzevii", "assay": "Antifungal activity against Candida krusei isolate 1 assessed as cell wall damage at MIC by Transmission electron microscopy", "assay_type": "functional, organism-based", "in_short": "as §2"}, "Candida parapsilosis [9]": {"system": "Candida parapsilosis", "assay": "Antifungal activity against Candida parapsilosis isolate 1 assessed as time period for bacterial growth inhibition at 16 times MIC after 1 hr drug exposure", "assay_type": "functional", "in_short": "(§6)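 Inoculum of about 1 x 10^5 to 5 x 10^5 CFU/ml in MOPS-buffered RPMI (pH 7.0), shaken at 35°C and exposed to drug for 1 h. Cells then washed and centrifuged three times and resuspended in drug-free warm RPMI. Samples plated on SDA at 0, 2, 4, 8, 12, 24 and 48 h, with CFU counted after 48 h at 35°C. Run twice per isolate; values are means.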"}, "Pichia kudriavzevii [10]": {"system": "Pichia kudriavzevii", "assay": "Fungicidal activity against Candida krusei isolate 1 assessed as log reduction in bacterial count at MIC after 48 hrs by time-kill analysis", "assay_type": "functional", "details": "isolate 1, 48 h", "in_short": "as §3"}, "Candida albicans [11]": {"system": "Candida albicans", "assay": "Fungicidal activity against Candida albicans isolate 2 assessed as log reduction in bacterial count at MIC after 48 hrs by time-kill analysis", "assay_type": "functional", "details": "isolate 2, 48 h", "in_short": "as §3"}, "Pichia kudriavzevii [12]": {"system": "Pichia kudriavzevii", "assay": "Increase in susceptibility to SDS in Candida krusei isolate ATCC 6258 assessed as cell wall damage at 4 times MIC after 1 hr relative to control", "assay_type": "functional, organism-based", "in_short": "(§7)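 Cells recovered 8 h after a 1-h drug exposure were grown in YPD with 1% glucose to exponential phase and adjusted to OD599 0.1. Undiluted culture and 10-fold serial dilutions were spotted onto YPD plates containing SDS (0.01 to 0.04%), then incubated 72 h at 30°C. Growth compared with unexposed control cells; triplicate.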"}, "Candida parapsilosis [13]": {"system": "Candida parapsilosis", "assay": "Fungicidal activity against Candida parapsilosis isolate 1 assessed as log reduction in bacterial count at 4 times MIC after 48 hrs by time-kill analysis", "assay_type": "functional", "details": "Lodderomyces parapsilosis, isolate 1, 48 h", "in_short": "as §3"}, "Candida parapsilosis [14]": {"system": "Candida parapsilosis", "assay": "Increase in susceptibility to calcofluor white in Candida parapsilosis isolate 1 assessed as cell wall damage at MIC after 1 hr relative to control", "assay_type": "functional, organism-based", "in_short": "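Candida given a 1-h anidulafungin pulse in MOPS-buffered RPMI 1640 (pH 7.0) at 35°C, washed three times by centrifugation, and regrown drug-free. Cells collected 8 h later, grown in YPD with 1% glucose to exponential phase, and set to OD599 0.1. Undiluted culture and 10-fold dilutions (4 µl) spotted on YPD plates with calcofluor white, then 30°C for 72 h. Triplicate; compared with no-drug cells.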"}, "Candida parapsilosis [15]": {"system": "Candida parapsilosis", "assay": "Increase in susceptibility to SDS in Candida parapsilosis isolate A assessed as cell wall damage at 4 times MIC after 1 hr relative to control", "assay_type": "functional, organism-based", "in_short": "as §7"}, "Nakaseomyces glabratus [16]": {"system": "Nakaseomyces glabratus", "assay": "Antifungal activity against Candida glabrata isolate 3 assessed as time period for bacterial growth inhibition at 4 times MIC after 1 hr drug exposure", "assay_type": "functional", "in_short": "as §6"}, "Candida tropicalis": {"system": "Candida tropicalis", "assay": "Antifungal activity against Candida tropicalis by NCCLS M27A broth microdilution method", "assay_type": "functional"}, "Candida parapsilosis [17]": {"system": "Candida parapsilosis", "assay": "Fungicidal activity against Candida parapsilosis isolate A assessed as log reduction in bacterial count at 4 times MIC after drug exposure for 1 hr followed by washout measured after 48 hrs in the absence of drug by PAFE study", "assay_type": "functional", "details": "Lodderomyces parapsilosis", "in_short": "as §4"}, "Nakaseomyces glabratus [18]": {"system": "Nakaseomyces glabratus", "assay": "Fungicidal activity against Candida glabrata isolate 2 assessed as log reduction in bacterial count at 16 times MIC after drug exposure for 1 hr followed by washout measured after 48 hrs in the absence of drug by PAFE study", "assay_type": "functional", "in_short": "as §5"}, "Candida parapsilosis [19]": {"system": "Candida parapsilosis", "assay": "Fungicidal activity against Candida parapsilosis isolate A assessed as log reduction in bacterial count at MIC after drug exposure for 1 hr followed by washout measured after 48 hrs in the absence of drug by PAFE study", "assay_type": "functional", "details": "Lodderomyces parapsilosis", "in_short": "as §4"}, "Candida parapsilosis [20]": {"system": "Candida parapsilosis", "assay": "Fungicidal activity against Candida parapsilosis isolate S assessed as log reduction in bacterial count at 16 times MIC after drug exposure for 1 hr followed by washout measured after 48 hrs in the absence of drug by PAFE study", "assay_type": "functional", "details": "Lodderomyces parapsilosis", "in_short": "as §4"}, "Candida albicans [21]": {"system": "Candida albicans", "assay": "Antifungal activity against Candida albicans isolate S by CLSI M27-A3 broth microdilution method", "assay_type": "functional", "in_short": "as §1"}}, "note": "Activity calls are given as the source filed them. The calls are words filed in the database; no cut-off is given here. Starred links: 1 amine or outer side, 2 acyl side, 3 side chain; linkers in the order of their positions; H or OH if unused. Positions of bridges follow the written chain, without caps; N, C: chain ends. Non-standard residues stand in square brackets, D forms with d. Residues, ends and D or L forms follow the SMILES beside them. *: point of attachment. pTerphenylCO(4''-OnC5H11) = CCCCCOc1ccc(-c2ccc(-c3ccc(C(=O)*)cc3)cc2)cc1; Orn(4R-OH,5R-OH) = O=C([C@H](C[C@@H](O)[C@@H](O)N[*:3])N[*:1])[*:2]; hTyr(3S-OH,4S-OH) = N[C@H](C(=O)O)[C@H](O)[C@@H](O)c1ccc(O)cc1; Pro(3S-OH,4S-Me) = C[C@H]1CN[C@H](C(=O)O)[C@H]1O; Hyp = O=C(O)[C@@H]1C[C@@H](O)CN1", "data": [{"smiles": "CCCCCOc1ccc(-c2ccc(-c3ccc(C(=O)N[C@H]4C[C@@H](O)[C@@H](O)NC(=O)[C@@H]5[C@@H](O)[C@@H](C)CN5C(=O)[C@H]([C@@H](C)O)NC(=O)[C@H]([C@H](O)[C@@H](O)c5ccc(O)cc5)NC(=O)[C@@H]5C[C@@H](O)CN5C(=O)[C@H]([C@@H](C)O)NC4=O)cc3)cc2)cc1", "note": "[ANIDULAFUNGIN] ({pTerphenylCO(4''-OnC5H11)}-[Orn(4R-OH,5R-OH)]T[Hyp][hTyr(3S-OH,4S-OH)]T[Pro(3S-OH,4S-Me)]; lactam 1-C)", "values": [{"measurement": "MIC", "setting": "Nakaseomyces glabratus [1]", "value": 0.03, "unit": "µg/mL"}, {"measurement": "Activity", "setting": "Candida parapsilosis [2]", "value": "Active"}, {"measurement": "log reduction", "setting": "Nakaseomyces glabratus [3]", "value": 3.44, "unit": "log CFU/ml"}, {"measurement": "inhibition (INH)", "setting": "Candida albicans [4]", "value": 37, "unit": "%"}, {"measurement": "inhibition (INH)", "setting": "Candida parapsilosis [5]", "value": 27, "unit": "%"}, {"measurement": "log reduction", "setting": "Candida parapsilosis [6]", "value": 0.81}, {"measurement": "log reduction", "setting": "Nakaseomyces glabratus [7]", "value": 2.81}, {"measurement": "Activity", "setting": "Pichia kudriavzevii [8]", "value": "Active"}, {"measurement": "Time", "setting": "Candida parapsilosis [9]", "value": 8, "unit": "h"}, {"measurement": "log reduction", "setting": "Pichia kudriavzevii [10]", "value": 1.74, "unit": "log CFU/ml"}, {"measurement": "log reduction", "setting": "Candida albicans [11]", "value": 0.89, "unit": "log CFU/ml"}, {"measurement": "Activity", "setting": "Pichia kudriavzevii [12]", "value": "Active"}, {"measurement": "log reduction", "setting": "Candida parapsilosis [13]", "value": 3.07, "unit": "log CFU/ml"}, {"measurement": "Activity", "setting": "Candida parapsilosis [14]", "value": "Active"}, {"measurement": "Activity", "setting": "Candida parapsilosis [15]", "value": "Active"}, {"measurement": "Time", "setting": "Nakaseomyces glabratus [16]", "value": 8, "unit": "h"}, {"measurement": "MIC90", "setting": "Candida tropicalis", "value": 0.06, "unit": "µg/mL"}, {"measurement": "log reduction", "setting": "Candida parapsilosis [17]", "value": 2.54}, {"measurement": "log reduction", "setting": "Nakaseomyces glabratus [18]", "value": 2.92}, {"measurement": "log reduction", "setting": "Candida parapsilosis [19]", "value": 1.41}, {"measurement": "log reduction", "setting": "Candida parapsilosis [20]", "value": 3.05}, {"measurement": "MIC", "setting": "Candida albicans [21]", "value": 0.008, "unit": "µg/mL"}]}]}
